Fh CTSL1 inh = counter-screen for PFM18AAP inhibitors: inhibitors of F. hepatica cathepsin L1 | recombinant F. hepatica cathepsin L1, Z-Leu-Arg-MCA fluorescence | inhibition, % at 5.96 µM | AID 1906 | 300,000 compounds, 0.49% hits;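 active = inhibition above the mean of all tested compounds plus 3 SD, set per screening campaign, cut at about 17% in these data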;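 also: 0% = plate median of test compound wells and 100% = 1 µM Z-Phe-Ala-diazomethylketone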
TDP2 absorb = blocks human TDP2 phosphodiesterase activity; O95551; recombinant TDP2, T5PNP hydrolysis, p-nitrophenol absorbance 415 nm; inhibition, % at 12.8 µM; 370,000 compounds, 0.34% hits; AID 720702;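 active = inhibition above the mean of all tested compounds plus 3 SD, set per campaign, cut at about 25% in these data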;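 also: 0% = DMSO with enzyme and 100% = buffer with substrate but no TDP2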
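Test system: human TDP2 enzyme; Input: 120 nM TDP2 per well; Buffer or medium: Mg2+-containing Tris-HCl buffer, pH 7.5; Reagent: 5 mM T5PNP; Dosing: 12.8 µM single point, 1% DMSO; Incubation: reaction 2 h, 37 °C; Detection: p-Nitrophenol epi absorbance; Read-out: % inhibition relative to enzyme-containing and enzyme-free wells; Replicates: single well per compound.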
NSD2 inh = blocks human histone methyltransferase NSD2. O96028. NSD2 peptide methylation, AlphaScreen, 120 min. inhibition, % at 12.5 µM. 310,000 compounds, 0.54% hits; in the data active = inhibition above about 50%
UBC9 SUMO inh = blocks human SUMOylation mediated by UBC9; inhibition, % at 35 µM; P63279; HTRF SUMOylation assay, SAE1/SAE2 + UBC9, in vitro; 290,000 compounds, 0.36% hits; in the data active = inhibition above about 50%, passing the limit was not always enough
AlphaScreen art = AlphaScreen assay artifact in NSD2 counter-screen | shares compounds with NSD2 inh | AC35, µM (series often up to 10 µM), inactives show at the highest dose activity change, negative = signal loss | AlphaScreen artifact counterscreen, preloaded methylated H4 peptide | 1,500 compounds, 9.4% hits; call rule not given here
An asterisk follows results filed as active; . = no result shown. Most compounds without a hit are left out; they make up all but 1.2% or so of the library.

SMILES	Fh CTSL1 inh	TDP2 absorb	NSD2 inh	UBC9 SUMO inh	AlphaScreen art
O=C(CNC(=O)c1ccco1)NCC(=O)OCc1ccccc1Cl	-10	12	56*	11	-2%
O=C(c1cc(-c2ccc(Cl)cc2)n(-c2ccc(Cl)cc2)n1)N1CCOCC1	1	-6	58*	-13	-2%
Cc1cc2nn(-c3cccc4ccccc34)nc2cc1NC(=O)c1cccs1	3	3	126*	16	-3%
COCCNC(=O)c1cccc2c(-c3cnn(C)c3)coc12	.	4	-3	.	.
CCCc1cc(=O)[nH]c(SCc2cc(=O)oc3cc(C)c(C(C)C)cc23)n1	4	-21	78*	-1	-4%
CC(=O)C1(C(=O)Nc2cc(C)cc(C)c2)CC(c2ccccn2)=NO1 (configuration not stated)	.	-10	.	.	.
C[C@@H]1CN([C@H](C)CO)C(=O)CCCn2nncc2CO[C@@H]1CN(C)C(=O)c1ccncc1	.	-9	.	.	.
Oc1ccc(C2=Nn3c(nnc3-c3ccco3)SC2)cc1O	0	-11	62*	3	-23%
CCCNC(=O)C(Cc1ccc(F)cc1)NC(=O)c1ccccc1 (configuration not stated)	.	1	.	.	.
CCOC(=O)C1=C(CSc2nc(C)cc(C)c2C#N)OC(N)=C(C#N)C1c1ccccc1 (configuration not stated)	2	8	0	23	.
N#Cc1c(SCC(=O)OCc2ccccc2)nsc1SCC(=O)OCc1ccccc1	2	10	126*	-2	-4%
O=C(O)c1ccc(-n2cccc2/C=N\NC(=O)c2cc3cc(Br)ccc3o2)cc1	2	0	58*	43	-17%
CC(=O)Nc1ccc(CNc2nc3cc(-c4ccsc4)sc3c(=O)n2C)cc1	.	3	-3	.	.
Cc1cccc(C)c1NC(=O)C1(C)CN(S(C)(=O)=O)CC(=O)N1Cc1cccc(F)c1 (configuration not stated)	.	6	.	.	.
Clc1cccc(N2CCN(CCCN3CCN(c4ccccc4)CC3)CC2)c1	.	-2	53*	.	-17%
CC1(C(=O)Nc2cccnc2)Cc2c(-c3cccc(C(F)(F)F)c3)ccnc2O1 (configuration not stated)	.	5	-1	.	.
COc1ccc(Nc2oc(COc3ccccc3OC)nc2C#N)cc1	1	-10	51*	-4	-2%
Cc1ccc(S(=O)(=O)C(NC(=O)c2ccccc2)=C(Cl)Cl)cc1	6	7	.	.	.
C#CCN1C(=O)C(O)(CC(=O)c2ccc3c(c2)OCCO3)c2ccccc21 (configuration not stated)	1	-18	.	21	.
O=C1CC(NCCC2=CCCCC2)C(=O)N1c1cccc(Cl)c1Cl (configuration not stated)	18*	.	.	15	.
CCN1/C(=C/c2ccc3cc(C)ccc3[n+]2CC)Sc2ccccc21	5	-2	45	-18	.
COc1ccc(CCN(Cc2ccccn2)C(=S)Nc2ccc(C)cc2)cc1OC	1	-10	22	3	.
O=C1Nc2ccc(S(=O)(=O)NCc3ccco3)c3cccc1c23	-1	-5	135*	.	-2%
COCCNC(=O)CN(C(=O)CCC(=O)Nc1nccs1)c1ccc2c(c1)OCO2	5	14	67*	4	-3%
COc1cccc(-n2nnnc2SCC(=O)Nc2nc3c(s2)CCCC3)c1	4	5	-4	-2	.
COc1ccc(C2C(C(=O)c3ccco3)=C(O)C(=O)N2CC2CCCO2)cc1OC (configuration not stated)	-6	12	62*	9	-6%
O=C(Nc1nccs1)c1ccc2nccnc2c1	0	4	125*	14	-2%
N#Cc1c(N(CCO)CCO)nc(N)c2c(N)nc3c(c12)CC(=O)N3Cc1cccs1	1	.	.	99	.
O=C(NC(c1cccnc1)c1ccc2c(c1)OCO2)C1CCN(CCOc2ccc(Cl)cc2Cl)CC1 (configuration not stated)	.	-7	1	.	.
Cc1c(N2C(=O)c3ccc(Br)cc3C2=O)c(=O)n(-c2ccccc2)n1C	0	-6	5	30	.
